{"source": "paper PMC4651729", "about": "(ACS chemical neuroscience, 2015)", "key": {"mouse DOR-1": {"biological_target": "mouse DOR-1 (Mus musculus, UniProt P32300)", "assay": "[125I]BNtxA competition binding, CHO cell membranes, DOR-1", "outline": "(§1)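 Membranes from CHO cells stably expressing the murine receptor clone, with no blockers, were incubated for 90 min at 25 °C in 50 mM potassium phosphate buffer (pH 7.4) with 5 mM MgSO4. Samples were then filtered on glass-fiber filters and washed with ice-cold 50 mM Tris-HCl (pH 7.4). Nonspecific binding was set with levallorphan 8 μM. Ki came from nonlinear regression. The 6TM/E11 comparison used mouse whole-brain membranes with CTAP, U50,488H and DPDPE, each at 200 nM.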"}, "MOR-1": {"biological_target": "MOR-1 (Mus musculus, UniProt P42866)"}, "mice": {"tested_on": "mice", "assay": "conditioned place preference/aversion", "type": "in vivo, mouse", "details": "2 days; for effect of pretreatment on cocaine-conditioned place preference: 16 1 mg/kg sc 10 min prior to cocaine 10 mg/kg sc; for place conditioning response to drug alone: 16 1 mg/kg sc, morphine 10 mg/kg ip, U50,488 30 mg/kg ip, cocaine 10 mg/kg sc"}, "KOR-1": {"biological_target": "KOR-1 (Mus musculus, UniProt P33534)", "assay": "[35S]GTPγS binding assay, KOR-1", "type": "biochemical"}, "CD1 mice": {"tested_on": "CD1 mice", "assay": "radiant heat tail flick analgesia", "type": "in vivo, mouse", "details": "for fold higher analgesic potency than morphine: tail flick, systemic (sc)"}, "mouse MOR-1": {"biological_target": "mouse MOR-1 (Mus musculus, UniProt P42866)", "assay": "[125I]BNtxA competition binding, CHO cell membranes, MOR-1", "outline": "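Mouse MOR-1 clone stably expressed in CHO cells; membranes incubated 90 min at 25 °C in 50 mM potassium phosphate buffer, pH 7.4, with 5 mM MgSO4, no blockers. Filtration through glass-fibre filters, three washes with ice-cold 50 mM Tris-HCl, pH 7.4. Nonspecific binding with 8 μM levallorphan, subtracted from total. Ki by nonlinear regression. Protein measured by Lowry method.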"}, "mouse KOR-1": {"biological_target": "mouse KOR-1 (Mus musculus, UniProt P33534)", "assay": "[125I]BNtxA competition binding, CHO cell membranes, KOR-1", "outline": "as §1"}, "[1]": {"tested_on": "C57BL/6J, MOR-1 KO or KOR-1 KO mice", "details": "C57BL/6J mice, sc"}, "DOR-1": {"biological_target": "DOR-1 (Mus musculus, UniProt P32300)"}, "[2]": {"details": "doses 30 times the antinociceptive ED50"}, "6TM/E11": {"biological_target": "6TM/E11 (Mus musculus, UniProt P42866)", "type": "binding", "outline": "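Membrane homogenates of whole brain from wild-type mice. Blockers at 200 nM: CTAP for MOR-1, U50,488H for KOR-1 and DPDPE for DOR-1.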"}}, "note": "“Also recorded” adds a separate entry of the source.", "data": [{"smiles": "O=C(N[C@@H]1C=C[C@H]2[C@H]3Cc4ccc(O)c5c4[C@@]2(CCN3CC2CC2)[C@H]1O5)c1cccc(I)c1", "note": "[Compound 16, 17-Cyclopropylmethyl-3-hydroxy-4,5α-epoxy-7,8-en-6-β-[(3′-iodo)benzamido]-morphinan]", "values": [{"measurement": "fold higher DOR-1 affinity than corresponding 14-OH-epoxymorphinan analog", "setting": "mouse DOR-1; 6 vs 19, 16 vs 1, 17 vs 20", "value": 3, "unit": "fold"}, {"measurement": "selectivity for DOR-1 over 6TM/E11 sites", "setting": "mouse DOR-1; ratio of Ki", "value": 6, "unit": "fold"}, {"measurement": "Ki", "setting": "mouse DOR-1; read-out: Ki DOR-1, [125I]BNtxA 0.1 nM, CHO membranes, mouse DOR-1", "value": "0.08 ± 0.019", "unit": "nM"}, {"measurement": "agonist efficacy at MOR-1 (in words)", "setting": "MOR-1; [35S]GTPγS, listed as 16 (MP1104)", "value": "full agonist eficacy; also recorded: full agonism"}, {"measurement": "EC50", "setting": "MOR-1; read-out: EC50 MOR-1, [35S]GTPγS stimulation", "value": "0.21 ± 0.03", "unit": "nM"}, {"measurement": "Emax (% stimulation) MOR-1", "setting": "MOR-1; relative to DAMGO at 100 nM", "value": "103 ± 2.5", "unit": "% stimulation"}, {"measurement": "effect of pretreatment on cocaine-conditioned place preference", "setting": "mice; listed as 16 (MP1104)", "value": "prevented significant place preference produced by cocaine; also recorded: prevented cocaine-conditioned place preference; also recorded: abolished cocaine preference; also recorded: effectively blocked cocaine-conditioned place preference"}, {"measurement": "effect of pretreatment on cocaine-conditioned place preference", "setting": "mice; listed as MP1104", "value": "prevented the reward behavior associated with cocaine"}, {"measurement": "place conditioning response to drug alone", "setting": "mice; listed as 16 (MP1104)", "value": "neither conditioned place preference nor aversion; also recorded: did not produce conditioned place preference or aversion; also recorded: produced neither preference nor aversion; also recorded: lacks rewarding and dysphoric properties"}, {"measurement": "place conditioning response to drug alone", "setting": "mice; listed as MP1104", "value": "did not cause place aversion or preference"}, {"measurement": "agonist efficacy at KOR-1 (in words)", "setting": "KOR-1; [35S]GTPγS", "value": "full agonist eficacy"}, {"measurement": "EC50", "setting": "KOR-1; read-out: EC50 KOR-1, [35S]GTPγS stimulation", "value": "0.027 ± 0.002", "unit": "nM"}, {"measurement": "Emax (% stimulation) KOR-1", "setting": "KOR-1; relative to U50,488H at 100 nM", "value": "104 ± 2.3", "unit": "% stimulation"}, {"measurement": "antinociception after pretreatment with NOP antagonist J-113,397", "setting": "CD1 mice; CD1 mice, 16 0.5 mg/kg sc, J-113,397 30 mg/kg sc 15 min before, listed as 16 (MP1104)", "value": "No change in the antinociceptive efiect; also recorded: insensitive"}, {"measurement": "antinociception after pretreatment with DOR-1 antagonist NTI", "setting": "CD1 mice; CD1 mice, 16 0.5 mg/kg sc, NTI 20 mg/kg sc 15 min before, listed as 16 (MP1104)", "value": "attenuated the antinociceptive effects; also recorded: partially antagonized"}, {"measurement": "antinociception after pretreatment with both norBNI and NTI", "setting": "CD1 mice; CD1 mice, 16 0.5 mg/kg sc, listed as 16 (MP1104)", "value": "fully prevented antinociception; also recorded: eliminated the antinociceptive response"}, {"measurement": "antinociception after pretreatment with KOR-1 antagonist norBNI", "setting": "CD1 mice; CD1 mice, 16 0.5 mg/kg sc, norBNI 10 mg/kg sc 24 h before, listed as 16 (MP1104)", "value": "attenuated the antinociceptive effects; also recorded: partially antagonized"}, {"measurement": "antinociception after pretreatment with MOR-1 antagonist β-FNA", "setting": "CD1 mice; CD1 mice, 16 0.5 mg/kg sc, β-FNA 40 mg/kg sc 24 h before, listed as 16 (MP1104)", "value": "did not alter anti-nociception; also recorded: insensitive"}, {"measurement": "tail flick analgesia (CI), ED50", "setting": "CD1 mice; sc, 30 min after dosing, mice, 95% CI or ± SEM", "value": "0.33 ± 0.09", "unit": "mg/kg"}, {"measurement": "fold higher analgesic potency than morphine", "setting": "CD1 mice; listed as 16 (MP1104)", "value": 15, "unit": "fold"}, {"measurement": "fold higher analgesic potency than morphine", "setting": "CD1 mice; listed as MP1104", "value": "approximately 15 fold"}, {"measurement": "fold higher MOR-1 affinity than corresponding 14-OH-epoxymorphinan analog", "setting": "mouse MOR-1; 6 vs 19, 16 vs 1, 17 vs 20", "value": 5, "unit": "fold"}, {"measurement": "selectivity for MOR-1 over 6TM/E11 sites", "setting": "mouse MOR-1; ratio of Ki", "value": 22, "unit": "fold"}, {"measurement": "Ki", "setting": "mouse MOR-1; read-out: Ki MOR-1, [125I]BNtxA 0.1 nM, CHO membranes, mouse MOR-1", "value": "0.021 ± 0.0034", "unit": "nM"}, {"measurement": "fold higher KOR-1 affinity than corresponding 14-OH-epoxymorphinan analog", "setting": "mouse KOR-1; 6 vs 19, 16 vs 1, 17 vs 20", "value": 4.7, "unit": "fold"}, {"measurement": "selectivity for KOR-1 over 6TM/E11 sites", "setting": "mouse KOR-1; ratio of Ki", "value": 73, "unit": "fold"}, {"measurement": "Ki", "setting": "mouse KOR-1; read-out: Ki KOR-1, [125I]BNtxA 0.1 nM, CHO membranes, mouse KOR-1", "value": "0.0064 ± 0.002", "unit": "nM"}, {"measurement": "antinociception ED50 (95% confidence interval)", "setting": "[1]", "value": "0.22 (0.17–0.29) mg/kg"}, {"measurement": "agonist efficacy at DOR-1 (in words)", "setting": "DOR-1; [35S]GTPγS", "value": "full agonist eficacy"}, {"measurement": "EC50", "setting": "DOR-1; read-out: EC50 DOR-1, [35S]GTPγS stimulation", "value": "0.41 ± 0.11", "unit": "nM"}, {"measurement": "Emax (% stimulation) DOR-1", "setting": "DOR-1; relative to DPDPE at 100 nM", "value": "88 ± 0.38", "unit": "% stimulation"}, {"measurement": "seizures", "setting": "[2]", "value": "not observed to produce seizures"}, {"measurement": "fold lower 6TM/E11 affinity than 1", "setting": "6TM/E11; compared with 1", "value": 3, "unit": "fold"}, {"measurement": "Ki", "setting": "6TM/E11; read-out: Ki 6TM/E11, [125I]BNtxA 0.1 nM, mouse brain, CTAP, DPDPE, U50,488 blockers at 200 nM", "value": "0.47 ± 0.009", "unit": "nM"}]}]}
